Target: PvdQ acylase (Pseudomonas aeruginosa)
Assay: P. aeruginosa PvdQ acylase inhibitors, dose response, biochemical, fluorescence, plate reader, dry powder, set 2 (AID 623985)
Conditions: purified PvdQ, 4-MU laurate fluorescence, 60 min
Summary of the method: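 Detection: fluorescence, Ex 303–367 nm, Em 440–460 nm; assay system: purified Pseudomonas aeruginosa PvdQ acylase enzyme; input: PvdQ enzyme at 0.02 µM final; probe or stimulus: 0.8 mM 4-MU laurate; times: 30 min enzyme–compound pre-incubation, then 60 min substrate reaction, room temperature; medium: Tris pH 8.0, NaCl, TCEP buffer with Triton X-100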

Structure (SMILES)	AC50 [nM]
N#Cc1cccc(C(C#N)c2ccc(Cl)cc2)n1 (stereo unspecified)	60.6
N#Cc1cccc(C(C#N)c2ccc(Cl)cc2F)n1 (stereo unspecified)	46.7
Cc1ccc(C(C#N)c2ccc(Cl)cc2)nc1 (stereo unspecified)	150
N#CC(c1cccc(C(F)(F)F)n1)c1ccccc1OC(F)(F)F (stereo unspecified)	376
N#Cc1cccc(C(C#N)c2ccc(Cl)cc2Cl)n1 (stereo unspecified)	303
N#CC(c1ccc(Cl)cc1)c1cccc(Cl)n1 (stereo unspecified)	17.9
N#CC(c1ccc(F)cc1)c1ccc(C(F)(F)F)c(Cl)n1 (stereo unspecified)	548
CCCCC(C#N)c1ccc(Cl)cc1Cl (stereo unspecified)	281
N#CC(c1cccc(Cl)n1)c1ccc(Cl)cc1Cl (stereo unspecified)	170
N#CC(c1ccc(C(F)(F)F)c(Cl)n1)c1ccc(Cl)cc1F (stereo unspecified)	484
N#CC(c1ccc(C(F)(F)F)cc1)c1ccc(C(F)(F)F)c(Cl)n1 (stereo unspecified)	2950
N#CC(c1ccc(Cl)cc1)c1ncccc1Cl (stereo unspecified)	< 3
N#CC(c1ccc(C(F)(F)F)c(Cl)n1)c1ccc(Cl)cc1Cl (stereo unspecified)	2440
Cc1ccc(C(C#N)c2ccc(F)cc2)nc1C#N (stereo unspecified)	96.6
N#Cc1ccc(C(C#N)c2ccc(Cl)cc2Cl)nc1 (stereo unspecified)	1940
N#CC(c1cccc(C(F)(F)F)n1)c1ccc(Cl)cc1F (stereo unspecified)	< 3
N#CC(c1ccc(C(F)(F)F)c(Cl)n1)c1ccccc1OC(F)(F)F (stereo unspecified)	597
N#Cc1cccc(C(C#N)c2ccccc2OC(F)(F)F)n1 (stereo unspecified)	227
CCCCC(C#N)c1ccc(C(F)(F)F)cc1 (stereo unspecified)	1590
N#CC(c1ccc(C(F)(F)F)cc1)c1cccc(Cl)n1 (stereo unspecified)	357
N#CC(c1cccc(Cl)n1)c1ccccc1OC(F)(F)F (stereo unspecified)	754

Structure (SMILES)	AC50 [nM]
CCCCC(C#N)c1ccc(Cl)cc1 (stereo unspecified)	56.9
CC(C#N)(c1ccc(Cl)cc1)c1ccc(C(F)(F)F)cn1 (stereo unspecified)	1230
N#CC(c1ccc(Cl)cc1)c1ccc(C(F)(F)F)cn1 (stereo unspecified)	171
N#CC(c1ccc(F)cc1)c1cccc(C(F)(F)F)n1 (stereo unspecified)	5.02
CCCC(C#N)c1ccc(Cl)cc1 (stereo unspecified)	293
N#CC(c1ccc(Cl)cc1Cl)c1ncccc1Cl (stereo unspecified)	141
CCCCC(C#N)c1ccc(F)cc1 (stereo unspecified)	45.5
N#Cc1ccc(C(C#N)c2ccc(Cl)cc2)nc1 (stereo unspecified)	1310
N#CC(c1ccc(Cl)cc1)c1cccc(C(F)(F)F)n1 (stereo unspecified)	4.16
N#CC(c1cccc(Cl)n1)c1ccc(Cl)cc1F (stereo unspecified)	22.4
Cc1ccc(C(C#N)c2ccccc2OC(F)(F)F)nc1C#N (stereo unspecified)	328
N#CC(CC1CC1)c1ccc(Cl)cc1 (stereo unspecified)	133
Cc1ccc(C(C#N)c2ccc(Cl)cc2)nc1C#N (stereo unspecified)	69.7
N#CC(c1ccc(Cl)cc1)c1ccc(Cl)cn1 (stereo unspecified)	73.3
Cc1cccc(C(C#N)c2ccc(Cl)cc2)n1 (stereo unspecified)	162
CCCCC(C#N)c1ccc(Cl)cc1F (stereo unspecified)	315
COc1cccc(C(C#N)c2ccc(F)cc2)n1 (stereo unspecified)	124
N#CC(c1ccc(C(F)(F)F)cc1)c1cccc(C(F)(F)F)n1 (stereo unspecified)	27
N#CC(c1ccc(Cl)cc1)c1ccc(C(F)(F)F)c(Cl)n1 (stereo unspecified)	609
CC(C)CC(C#N)c1ccc(Cl)cc1 (stereo unspecified)	203
